# Rows were chosen to be rich in hits. Some 3% of all compounds tested hit in one or more screens of this group.
# SENP8 block-1: SENP8 protease inhibition; Q96LD8; purified SENP8, Z-RLRGG-aminoluciferin cleavage, luminescence; inhibition, % at 10 µM; 1.2% of 330,000 active; AID 2540; in the data active means inhibition above about 50%
# UBC13 inh: blocks human UBC13 polyubiquitin chain formation | TR-FRET | inhibition, % at 20 µM | 0.47% of 330,000 active | AID 485273; in the data active means inhibition above about 45%, passing the limit was not always enough; inconclusive means no clear call, values can overlap the other calls
# SENP8 block-2: blocks human SENP8 cleavage of Nedd8 substrate; recombinant SENP8, Nedd8 substrate fluorescence; inhibition, % at 20 µM; 0.64% of 360,000 active; Q96LD8; AID 602440; in the data active means inhibition mostly above about 40%, no sharp cut-off; inactive means mostly below about 27%
# Apaf-1 inh: human Apaf-1 inhibition; 0.71% of 330,000 active; reconstituted apoptosome caspase-3 activity, DEVD-Rh110 fluorescence; AID 489030; O14727; inhibition, % at 20 µM; active means inhibition of at least 40% at 20 µM;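 further: plate controls were DMSO wells for no effect and DEVD-CHO caspase inhibitor wells for full effect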
#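 Material: biochemical Apaf-1 apoptosome reconstitution. Medium: Hepes buffer, pH 7.5. Also added: cytochrome c activation, bis-DEVD rhodamine 110 substrate. Timing: 30 min compound preincubation, 50 min activation, room temperature. Measured by: rhodamine 110 fluorescence at Ex 480/Em 540 nm.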
# SENP7 inh: blocks the human protease SENP7; recombinant SENP7, Z-RLRGG-aminoluciferin luminescence, 40 min; inhibition, % at 5 µM; 1.5% of 330,000 active; AID 434973;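 active means inhibition above about 50% at the single test dose, limit read from the data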;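 further: plate controls were DMSO with enzyme for no effect and no enzyme buffer wells for full effect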
# SENP6 block: blocks the human protease SENP6; Q9GZR1; Recombinant SENP6 catalytic domain, aminoluciferin luminescence; inhibition, % at 10 µM; 1.8% of 330,000 active;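 active means inhibition above about 50% at the single tested dose, limit read from the data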;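 further: plate controls were DMSO wells with enzyme for no effect and DMSO wells lacking enzyme for full effect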
# Target sequence (Q9GZR1 628-1112 limits assumed): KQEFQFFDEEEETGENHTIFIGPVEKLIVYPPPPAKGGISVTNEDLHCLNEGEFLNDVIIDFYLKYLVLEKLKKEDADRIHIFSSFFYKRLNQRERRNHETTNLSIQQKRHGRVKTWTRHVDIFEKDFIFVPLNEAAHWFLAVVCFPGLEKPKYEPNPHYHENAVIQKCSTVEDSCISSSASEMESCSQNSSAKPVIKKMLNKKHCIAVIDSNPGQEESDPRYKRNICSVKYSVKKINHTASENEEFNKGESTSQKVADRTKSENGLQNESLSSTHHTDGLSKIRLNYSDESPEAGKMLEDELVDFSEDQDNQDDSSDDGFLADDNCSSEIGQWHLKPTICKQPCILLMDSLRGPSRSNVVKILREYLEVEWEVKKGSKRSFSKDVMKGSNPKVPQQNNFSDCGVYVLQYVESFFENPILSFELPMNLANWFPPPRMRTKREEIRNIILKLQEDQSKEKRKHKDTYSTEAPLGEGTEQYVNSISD
# SENP8 confirm: confirmation of human SENP8 protease inhibitors | 40% of 6,200 active | Recombinant SENP8, Z-RLRGG-aminoluciferin luminescence, 60 min | shares compounds with SENP7 inh | inhibition, % at 12.5 µM;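 active means mean inhibition across replicates above about 50%, limit read from the data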
# SENP6 conf: confirmation of human SENP6 protease inhibitors. shares compounds with SENP7 inh. recombinant SENP6, Z-RLRGG-aminoluciferin luminescence. 58% of 6,200 active. inhibition, % at 12.5 µM. AID 488915
# SENP7 confirm: human SENP7 inhibition, confirmed; shares compounds with SENP7 inh; AID 488917; 69% of 6,200 active; recombinant SENP7, Z-RLRGG-aminoluciferin luminescence, 40 min; inhibition, % at 12.5 µM
# Casp3 SENP sel: inhibits human caspase-3 in SENP selectivity test; purified caspase-3, Z-DEVD-aminoluciferin luminescence, 60 min; 60% of 6,200 active; shares compounds with SENP7 inh; inhibition, % at 12.5 µM; AID 488918;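 active means mean inhibition above about 50%, limit read from the data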;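 further: plate controls were enzyme with DMSO for no effect and wells without caspase-3 for full effect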
# Target sequence (P42574 28-227 limits assumed): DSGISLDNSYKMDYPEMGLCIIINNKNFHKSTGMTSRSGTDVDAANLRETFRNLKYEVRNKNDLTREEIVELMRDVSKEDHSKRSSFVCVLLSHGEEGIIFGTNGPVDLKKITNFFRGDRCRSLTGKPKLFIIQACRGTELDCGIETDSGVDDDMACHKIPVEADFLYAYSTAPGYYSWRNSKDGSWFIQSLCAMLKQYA
# SENP luc ctr: luminescence interference (SENP counter-screen); 39% of 6,200 active; Pre-incubated SENP8/Z-RLRGG-aminoluciferin, luciferase luminescence interference; shares compounds with SENP7 inh; inhibition, % at 12.5 µM;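 active means mean inhibition above about 50% when retested at one dose, limit read from the data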;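 further: plate controls were DMSO wells with completed reaction for no effect and substrate without enzyme for full effect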
# An asterisk follows results filed as active; i = inactive; ? = inconclusive; . = no result shown.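 How the source made its calls, unless noted: active means mean inhibition above about 50% in the one-dose retest (limit read from the data); inactive means the rest.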
SMILES,SENP8 block-1,UBC13 inh,SENP8 block-2,Apaf-1 inh,SENP7 inh,SENP6 block,SENP8 confirm,SENP6 conf,SENP7 confirm,Casp3 SENP sel,SENP luc ctr
CNC(=O)c1[nH]cnc1C(=O)Nc1ccccc1,-1.0,14.8,21.2,-2.9,6.4,-7.7,.,.,.,.,.
CCC1(c2ccc(F)cc2)NC(=O)N(CC(=O)Nc2ccc(-c3nc4ccc(C)cc4s3)cc2)C1=O (stereo not given),-11.7,-12.3,-265.7,6.7,-1.3,58.2*,2.8,-3.4,13.9,17.5,17.3
COc1ccc(/C(N)=N/OC(=O)Cc2cccs2)cc1,8.5,5.4,4.9,-9.6,1.1,50.8*,30.2,28.3,67.3*,25.7,33.0
Cc1ccc2cc(NC(=O)c3ccccc3)ccc2n1,52.9*,-0.1,3.4,-0.3,64.4*,61.9*,7.7,43.2,81.2*,73.5*,62.7*
O=C(c1ccc2c(c1)OCO2)N1CCCC1,0.6,2.9,14.1,-2.6,-2.9,-16.6,.,.,.,.,.
Cc1cc(=O)n2[nH]c(SCc3ccc(Cl)cc3)nc2n1,32.5,-3.5,0.5,6.9,1.4,52.0*,38.0,33.9,69.2*,65.0*,41.3
COCc1cn(CC(=O)c2sc(NC(=O)C(C)(C)C)nc2C)nn1,.,.,9.3,.,.,.,.,.,.,.,.
c1csc(-c2nnc(-c3ccc(N4CCOCC4)cc3)o2)c1,11.0,14.8,-280.9,-1.9,52.1*,58.9*,-11.6,-2.3,29.6,32.1,15.9
Cc1c(C(=O)Nc2ccccn2)oc2ccccc12,57.0*,-2.0,2.2,-5.7,75.9*,64.3*,1.0,54.8*,79.1*,56.3*,55.6*
CCOC(=O)Cc1csc(NC(=O)c2c(C)noc2C)n1,-1.3,4.7,-10.0,-0.2,-1.1,-4.8,.,.,.,.,.
CCCCCCCNC(=O)C1(CC2CC(c3cccc(Br)c3)=NO2)CCN(C(=O)C2CCCC2)CC1 (stereo not given),4.6,-4.7,11.8,17.9,-5.6,-8.6,.,.,.,.,.
CCn1nccc1C(=O)Nc1ccc(Cl)cn1,35.1,-3.4,31.2,-2.4,62.6*,74.0*,33.7,37.3,79.9*,39.8,64.2*
O=C1C(c2ccnc3ccccc23)=C(O)c2ccccc21,38.9,-14.2,61.8*,-6.7,96.9*,64.4*,85.7*,86.4*,96.7*,94.3*,87.8*
CCc1ccccc1NC(=O)Nc1cccn(Cc2ccccc2F)c1=O,-12.2,-5.9,-398.2,25.3,0.1,-28.8,.,.,.,.,.
CC(=O)CC(=O)Nc1ccc(Cl)cn1,-11.0,2.7,5.3,1.6,-7.6,-8.7,.,.,.,.,.
CC(=O)c1ccc(N=Nc2ccc(C)cc2)cc1,82.4*,-6.9,22.4,4.3,87.3*,84.9*,60.7*,62.1*,79.4*,68.0*,47.5
O=C(CSc1ncccc1-c1nc2ccccc2[nH]1)N1CCc2ccccc21,-11.0,7.9,-178.6,3.0,55.4*,-0.3,4.3,-2.3,16.0,11.4,5.6
O=C(CCN1C(=O)/C(=C/c2ccccc2Cl)SC1=S)Nc1cccnc1,5.2,22.9,22.9,25.8,1.3,3.6,.,.,.,.,.
Cc1c(C(=O)c2ccc(F)cc2F)c2ccccn2c1CCc1ccccn1,.,.,36.3,.,.,.,.,.,.,.,.
Nc1cccc(-c2nc3ccc(N)cc3s2)c1,93.7*,13.4,-402.9,-6.0,97.5*,97.0*,97.7*,98.3*,101.8*,97.2*,96.4*
COc1ccc(Nc2nnc(-c3ccncc3)s2)cc1Cl,65.9*,-4.3,-275.9,2.5,95.6*,73.0*,29.8,23.5,43.6,54.2*,6.3
O=C(OCc1ccc(Cl)c(Cl)c1)c1ccccn1,51.2*,23.0,7.9,-21.8,69.1*,80.0*,71.2*,68.6*,90.2*,70.8*,72.9*
CCc1nc2ccc(C(=O)Nc3ccc(NC(C)=O)cc3)cn2c1N(CCC(C)C)CCN(C)C,.,.,10.7,.,.,.,.,.,.,.,.
Cc1ccc(C(=O)OCC(=O)c2ccc(Cl)s2)s1,29.6,-5.6,25.4,9.4,23.7,53.7*,51.7*,45.5,80.1*,39.6,27.6
COc1ccc(Cn2cc(CN3CCOCC3)nn2)cc1,.,.,11.3,.,.,.,.,.,.,.,.
SMILES,SENP8 block-1,UBC13 inh,SENP8 block-2,Apaf-1 inh,SENP7 inh,SENP6 block,SENP8 confirm,SENP6 conf,SENP7 confirm,Casp3 SENP sel,SENP luc ctr
[O-][n+]1cc(Cl)cc(Cl)c1,.,.,15.2,.,.,.,.,.,.,.,.
CC1(C(=O)NS(=O)(=O)c2ccc(Br)cc2)CCN1C(=O)c1cccc(F)c1 (stereo not given),.,.,22.2,.,.,.,.,.,.,.,.
CN(C)C(=O)COC(=O)c1ccccc1Nc1ccc(SC(F)F)cc1,52.1*,9.5,-171.9,15.2,62.0*,-4.1,29.7,59.7*,84.2*,25.1,6.1
CC(C)c1ccc(CN2CCC2(C)C(=O)Nc2cccc(Oc3ccccc3)c2)cc1 (stereo not given),.,.,5.3,.,.,.,.,.,.,.,.
Oc1cccc2ccc(/C=C/c3ccccc3Br)nc12,81.6*,-38.1,-45.5,14.7,69.9*,90.5*,72.0*,86.7*,91.4*,78.3*,65.5*
COC(=O)c1cccc(NC(=O)c2onc3c2CCCC3)c1,76.2*,6.9,18.7,-6.7,79.0*,92.0*,-3.7,47.2,78.6*,61.4*,64.6*
CC1(c2nc3ccccc3[nH]2)c2ccccc2C(=O)N1C1CC1 (stereo not given),.,.,3.0,.,.,.,.,.,.,.,.
CC1(C(=O)O)CCN1C(=O)COc1ccc(Cl)cc1 (stereo not given),.,.,8.4,.,.,.,.,.,.,.,.
CN(C)c1ccc(N=Nc2ccccc2Br)cc1,92.9*,-134.1,35.1,12.3,98.8*,95.6*,86.9*,94.2*,91.4*,89.9*,56.7*
N/C(=N\OC(=O)c1cccc(Cl)c1)c1ccccn1,87.3*,-1.3,11.0,-0.2,94.0*,91.9*,89.6*,90.3*,100.2*,94.8*,44.9
CC1Sc2ccc(C(=O)OCc3ccccc3Cl)cc2NC1=O (stereo not given),5.9,-4.3,-9.4,27.6,70.2*,54.9*,-24.0,-11.1,-0.6,1.7,-5.3
O=C1NC[C@H](CCCCN2CCN(CC3CCCCC3)C(=O)C2=O)N(Cc2ccccc2)C1=O,.,.,13.5,.,.,.,.,.,.,.,.
CCOC(=O)COn1c(-c2cccc(Cl)c2)nc2ccc([N+](=O)[O-])cc21,86.9*,-1.3,6.9,13.6,90.4*,94.1*,80.9*,81.1*,92.5*,65.2*,68.8*
